Measured values: PMC2803432 (Current Chemical Genomics, 2008)
Values belong to the molecule of their own block, whether it stands above or below them. Residues, ends and D or L forms follow the SMILES beside them. No end group written: not given here.

How the values were obtained:
[1] = system: 14-3-3 proteins; conditions: cited from earlier work
[2] = molecular target: T1, 14-3-3γ (Homo sapiens, UniProt P61981); test: AlphaScreen direct binding of biotin-pS259-Raf-1 to GST-14-3-3γ; conditions: increasing GST-14-3-3γ and biotin-pS259-Raf-1 with both beads
T1 sequence (P61981 1-247): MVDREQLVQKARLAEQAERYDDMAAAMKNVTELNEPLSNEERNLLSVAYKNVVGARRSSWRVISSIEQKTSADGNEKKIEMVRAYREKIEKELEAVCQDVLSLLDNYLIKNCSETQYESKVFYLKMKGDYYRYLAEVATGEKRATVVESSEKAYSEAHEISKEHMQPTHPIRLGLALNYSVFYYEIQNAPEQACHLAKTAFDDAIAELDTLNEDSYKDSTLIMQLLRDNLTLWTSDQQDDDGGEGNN
Summary of the method: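 Biotinylated pS259-Raf-1 peptide (LSQRSTpSTPNVHM) was titrated with purified GST-14-3-3γ; Z' runs used 100 nM peptide. Anti-GST acceptor beads were added and incubated 30 min, then streptavidin donor beads for 1.5 h. Luminescence was read under dim light. Background wells held one binding component.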

[3] = molecular target: T1, 14-3-3γ; test: AlphaScreen direct binding of GST-R18 to biotin-14-3-3γ; conditions: GST-R18 5 nM to 500 nM; biotin-14-3-3γ 5 nM or 10 nM
Summary of the method: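 His-14-3-3γ expressed in E. coli BL21(DE3), Ni2+-column purified, desalted, then biotinylated with sulfo-NHS-LC-biotin. GST-R18 expressed in E. coli. Anti-GST acceptor beads added, then streptavidin donor beads 30 min later. Read after 1.5 h at room temperature under dim light. Background wells held one component. Triplicate, mean ± SD.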

[4] = molecular target: biotinylated His-14-3-3γ (UniProt P61981); test: AlphaScreen or HTRF
[5] = molecular target: GST-14-3-3γ (UniProt P61981); test: AlphaScreen or HTRF
[6] = molecular target: T2, biotinylated His-14-3-3γ (UniProt P61981 1-247, biotin (EZ-Link sulfo-NHS-LC-biotin; sites not stated)); test: AlphaScreen or HTRF
T2 sequence (looked up): T1 sequence (P61981 1-247)

[7] = molecular target: T3, GST-14-3-3γ (UniProt P61981 1-247); test: AlphaScreen or HTRF
T3 sequence (looked up): T1 sequence (P61981 1-247)

Molecule: CSCC[C@H](NC(=O)[C@H](CC(N)=O)NC(=O)[C@H](C)NC(=O)[C@H](CCC(=O)O)NC(=O)[C@H](CC(C)C)NC(=O)[C@H](CC(=O)O)NC(=O)[C@H](CC(C)C)NC(=O)[C@H](Cc1c[nH]c2ccccc12)NC(=O)[C@H](CO)NC(=O)[C@H](CC(C)C)NC(=O)[C@H](CC(=O)O)NC(=O)[C@H](CCCNC(=N)N)NC(=O)[C@@H]1CCCN1C(=O)[C@@H](NC(=O)[C@H](CS)NC(=O)[C@H](Cc1c[nH]cn1)NC(=O)[C@@H]1CCCN1)C(C)C)C(=O)N[C@@H](CS)C(=O)N[C@@H](CC(C)C)C(=O)N1CCC[C@H]1C(=O)O [R18] (H-PHCVPRDLSWLDLEANMCLP-OH; N-terminus and C-terminus assumed)
effect of GST fusion on efficacy of R18 for 14-3-3 binding ([1]; GST fusion of R18, ref [10]): no detectable effect on the efficacy of R18 for 14-3-3 binding | competition with natural proteins for binding of 14-3-3 (in words) ([1]; ref [17]): can effectively compete with other natural proteins for the binding of 14-3-3 proteins | affinity for 14-3-3 proteins (in words) ([1]; unphosphorylated peptide from phage display, ref [10]): exhibits a high affinity for 14-3-3 proteins

Alpha signal with increasing concentration (in words) [2]: dose-dependent increase in Alpha signal
Molecule: Biotin-LSQRSTpSTPNVHM [biotin-pS259-Raf-1]

Molecule: GST-R18: GST-tagged R18 protein-peptide fusion, purified from bacterial cells (PHCVPRDLSWLDLEANMCLP; cysteine pairing not given here; also: GST tag fused, end not given here)
Alpha signal with increasing concentration (in words) [3]: induced the robust production of Alpha signal in a dose-dependent manner

IC50 [4]: 549 nM | IC50 [5]: 535 nM
Molecule: pS967-ASK1 peptide

IC50 [6]: 28 ± 1.1 nM | IC50 [7]: 35.7 ± 1.1 nM
Molecule: PHCVPRDLSWLDLEANMCLP [untagged R18 peptide]
